Assay results taken from article PMC6916675 (Cancer Management and Research, 2019).
Entries after “also recorded” stand apart in the source; their conditions may differ.

Tests used:
[1] = tested on: mTORC1 (p4E-BP1.T37/T46); experiment: p4E-BP1 biomarker inhibition in stimulated blood monocytes; type: in vivo, human
How it was run: (§1)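 Blood sampled predose and up to 5 hrs postdose on cycle 1 days 1 and 15, plus around tumour biopsy (days 15–21). Markers: p4E-BP1 T37/T46 (mTORC1) and pAKT S473 (mTORC2). In Part B, CD14+ monocytes were stimulated with anti-IgD plus lipopolysaccharide (37°C, 15 min) and analysed by flow cytometry. Signal was expressed as molecules of equivalent fluorescein.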

[2] = Plasma pharmacokinetics of CC-115; type: in vivo, human; conditions: for AUC(0-inf) / Vd/F / AUC / Cmax / Tmax: human, plasma, oral; for Cmax: Plasma Cmax, mean (CV%); for Tmax: Plasma Tmax, median (min, max)
[3] = Urinary excretion of CC-115; type: in vivo, human; conditions: for Fe (fraction excreted unchanged in urine), mean (CV%) / Urine Ae24, mean (CV%): first dose
[4] = tested on: mTORC2 (pAKT.S473); experiment: pAKT biomarker inhibition in stimulated blood monocytes; type: in vivo, human
How it was run: as §1

[5] = Bioavailability/food effect; type: in vivo, human; conditions: single oral dose with high-fat meal vs fasted
[6] = tested on: pAKT; experiment: Immunohistochemistry of paired tumor biopsies, pAKT; type: in vivo, human; conditions: before treatment vs after approximately 15 days of treatment
[7] = tested on: p4EBP1; experiment: Immunohistochemistry of paired tumor biopsies, p4EBP1; type: in vivo, human; conditions: before treatment vs after approximately 15 days of treatment
[8] = tested on: advanced solid or hematologic malignancies; experiment: Antitumor efficacy; type: in vivo, human
How it was run: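 Investigators assessed response by RECIST 1.1, RANO, updated IWCLL or PCWG2 criteria. Solid tumours were restaged by CT or MRI after cycles 2, 4, 6, 9 and 12, every 6 cycles thereafter, and at end of treatment. Patients meeting IWCLL criteria but with persistent lymphocytosis were classed non-IWCLL. Best overall response frequency was tabulated. BA/FE substudy: 12 solid-tumour patients (GBM excluded).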

[9] = Safety and tolerability in Phase I patients; type: in vivo, human
[10] = Distribution of CC-115 to GBM tumor tissue; type: in vivo; conditions: human, GBM tumor tissue and plasma, oral, 10 mg BID
[11] = Part A, repeat once-daily administration
[12] = patient with endometrial cancer (complete response)
[13] = 8 mg, first dose, 8 mg QD, n = 6
[14] = 8 mg, multiple doses, 8 mg QD, n = 7
[15] = 10 mg, first dose, 10 mg BID, n = 6
[16] = 10 mg, multiple doses, 10 mg BID, n = 7
[17] = 15 mg, first dose, 15 mg BID, n = 6
[18] = 15 mg, multiple doses, 15 mg BID, n = 5
[19] = 16 mg, first dose, 16 mg QD, n = 6
[20] = 16 mg, multiple doses, 16 mg QD, n = 8
[21] = 25 mg, first dose, 25 mg QD, n = 7
[22] = 25 mg, multiple doses, 25 mg QD, n = 5
[23] = 40 mg, first dose, 40 mg QD, n = 6
[24] = 40 mg, multiple doses, 40 mg QD, n = 4
[25] = Part A, efficacy evaluable n=39

CCN1C(=O)CNc2ncc(-c3ccc(-c4nc[nH]n4)nc3C)nc21 [CC-115]
Median biomarker (p4E-BP1) ([1]; 10 mg BID cohort, after 3 hrs): 35% | Dose above which mTORC1 (p4E-BP1) was inhibited in peripheral blood monocytes [1, 11]: > 4 mg QD | Median decrease of p4E-BP1 ([1]; Part B, 10 mg BID, day 15): 34% | Inhibition of p4E-BP1 [1, 12]: 51% | Time for which p4E-BP1 inhibition was sustained ([1]; postdose): at least 5 hrs | AUC(0-inf) ([2]; 8 mg): 237 ng·h/mL | Vd/F ([2]; 8 mg): 294 L | AUC ([2]; 8 mg, Plasma AUC12, mean (CV%), first dose, 8 mg QD, n = 6): 180 ng·h/mL | AUC ([2]; 8 mg, Plasma AUC24, mean (CV%), first dose, 8 mg QD, n = 6): 236 ng·h/mL | Cmax [2, 13]: 36.1 ng/mL | Cmax [2, 14]: 40.9 ng/mL | Tmax [2, 13]: 1.5 h | Tmax [2, 14]: 1.5 h | AUC(0-inf) ([2]; 10 mg): 605 ng·h/mL | Vd/F ([2]; 10 mg): 189 L | Cmax [2, 15]: 51.8 ng/mL | Cmax [2, 16]: 75.2 ng/mL | Tmax [2, 15]: 2.25 h | Tmax [2, 16]: 1.42 h | AUC(0-inf) ([2]; 15 mg): 1310 ng·h/mL | Vd/F ([2]; 15 mg): 173 L | Cmax [2, 17]: 134 ng/mL | Cmax [2, 18]: 162 ng/mL | Tmax [2, 17]: 1.04 h | Tmax [2, 18]: 1.52 h | AUC(0-inf) ([2]; 16 mg): 625 ng·h/mL | Vd/F ([2]; 16 mg): 264 L | Cmax [2, 19]: 88.7 ng/mL | Cmax [2, 20]: 118 ng/mL | Tmax [2, 19]: 2.95 h | Tmax [2, 20]: 1.65 h | AUC(0-inf) ([2]; 25 mg): 1910 ng·h/mL | Vd/F ([2]; 25 mg): 149 L | Cmax [2, 21]: 173 ng/mL | Cmax [2, 22]: 198 ng/mL | Tmax [2, 21]: 3 h | Tmax [2, 22]: 1.52 h | AUC(0-inf) ([2]; 40 mg): 2130 ng·h/mL | Vd/F ([2]; 40 mg): 201 L | Cmax [2, 23]: 167 ng/mL | Cmax [2, 24]: 244 ng/mL | Tmax [2, 23]: 2.25 h | Tmax [2, 24]: 3 h | Increase of Cmax and AUC∞ with dose ([2]; single and multiple doses ranging from 4 to 40 mg): linear, dose-proportional | Excreted in urine ([3]; Part A): Less than 1% | Fe (fraction excreted unchanged in urine), mean (CV%) ([3]; 8 mg QD, n = 6): 0.25 (66) % | Urine Ae24, mean (CV%) ([3]; 8 mg QD, n = 6): 19,748 (66) ng | Fe (fraction excreted unchanged in urine), mean (CV%) ([3]; 10 mg BID, n = 6): 0.53 (108) % | Urine Ae24, mean (CV%) ([3]; 10 mg BID, n = 6): 53,259 (108) ng | Fe (fraction excreted unchanged in urine), mean (CV%) ([3]; 15 mg BID, n = 6): 0.72 (53) % | Urine Ae24, mean (CV%) ([3]; 15 mg BID, n = 6): 107,283 (53) ng | Fe (fraction excreted unchanged in urine), mean (CV%) ([3]; 16 mg QD, n = 6): 0.33 (108) % | Urine Ae24, mean (CV%) ([3]; 16 mg QD, n = 6): 52,491 (108) ng | Fe (fraction excreted unchanged in urine), mean (CV%) ([3]; 25 mg QD, n = 7): 0.41 (79) % | Urine Ae24, mean (CV%) ([3]; 25 mg QD, n = 7): 103,312 (79) ng | Fe (fraction excreted unchanged in urine), mean (CV%) ([3]; 40 mg QD, n = 6): 0.34 (55) % | Urine Ae24, mean (CV%) ([3]; 40 mg QD, n = 6): 136,157 (55) ng | Median biomarker (pAKT) ([4]; 10 mg BID cohort, after 3 hrs): 84% | Dose above which mTORC2 (pAKT) was inhibited in peripheral blood monocytes [4, 11]: > 4 mg QD | Median decrease of pAKT ([4]; Part B, 10 mg BID, day 15): 80% | Inhibition of pAKT [4, 12]: 85% | Time for which pAKT inhibition was sustained ([4]; postdose): at least 5 hrs | Decrease in Cmax on co-administration of the tablet with food [5]: ~ 40% | Delay in Tmax on co-administration of the tablet with food [5]: 3.5 h | Total exposure (AUC∞) fed versus fasted [5]: similar; also recorded: comparable | Inhibition of pAKT in paired tumor biopsies [6]: Moderate, not statistically significant, inhibition | Inhibition of p4EBP1 in paired tumor biopsies [7]: Moderate, not statistically significant, inhibition | Stable disease, patients ([8]; BA/FE substudy): 4 patients | Partial response (unconfirmed), patients ([8]; BA/FE substudy, breast carcinoma (5 patients)): 2 patients | Stable disease, patients ([8]; BA/FE substudy, breast malignancies): 1 patients | Stable disease, patients ([8]; BA/FE substudy, ovarian malignancies): 2 patients | Stable disease, patients ([8]; BA/FE substudy, rectal malignancies): 1 patients | Disease control rate (DCR) [8, 25]: 51% | Overall response rate (ORR) [8, 25]: 5% | 6-month PFS ([8]; Part B, CLL/SLL): 86% | Best response of SD by IWCLL and non-IWCLL criteria ([8]; Part B, CLL/SLL, June 2017): 25% | PR by IWCLL criteria ([8]; Part B, CLL/SLL, June 2017): 25% | PR by non-IWCLL criteria (persistent lymphocytosis) ([8]; Part B, CLL/SLL, June 2017): 38% | Best response of SD ([8]; Part B, CRPC, 11 efficacy evaluable patients): 64% | 6-month PFS rate ([8]; Part B, ES): 0% | Best response of SD ([8]; Part B, ES n=9): 22% | Best response of nonprogression ([8]; Part B, GBM, 14 evaluable patients): 21% | Best response of SD ([8]; Part B, HNSCC n=17): 53% | Time in complete remission / tumor-free ([8]; one patient with endometrial cancer, 10 mg BID reduced to 8 mg BID): > 4 years | Drug-related AE: diarrhea ([9]; Part A): 25% | Drug-related AE: fatigue ([9]; Part A): 50% | Drug-related AE: hyperglycemia ([9]; Part A): 23% | Drug-related AE: nausea ([9]; Part A): 41% | Drug-related AE: vomiting ([9]; Part A): 41% | Grade 3 toxicities, patients ([9]; Part A): 41% | Grade 3 toxicity: fatigue ([9]; Part A): 7% | Grade 3 toxicity: hypertriglyceridemia ([9]; Part A): 5% | Grade 3 toxicity: hypophosphatemia ([9]; Part A): 7% | Grade 3 toxicity: maculopapular rash ([9]; Part A): 5% | Grade 3 toxicity: stomatitis ([9]; Part A): 5% | Patients requiring dose reduction from initially assigned dose levels ([9]; Part A): 39% | Patients requiring drug interruption ([9]; Part A): 93% | Patients who discontinued treatment due to AEs ([9]; Part A): 7% | Patients with ≥1 drug-related AE ([9]; Part A): 93% | Dose-limiting toxicities (increased transaminases and stomatitis) ([9]; Part A, 15 mg BID): 2 DLTs | Dose-limiting toxicity (thrombocytopenia), patients ([9]; Part A, 16 mg QD): 1 patient | Dose-limiting toxicity (stomatitis), patients ([9]; Part A, 25 mg QD): 1 patient | Dose-limiting toxicities (hyperglycemia, asthenia, and fatigue), patients ([9]; Part A, 40 mg QD): 2 of 6 patients | Maximum-tolerated dose (MTD) ([9]; Part A, once-daily schedule): 25 mg QD | Non-tolerated dose (NTD) ([9]; Part A, once-daily schedule): 40 mg QD | Maximum-tolerated dose (MTD) ([9]; Part A, twice-daily schedule): 10 mg BID | Non-tolerated dose (NTD) ([9]; Part A, twice-daily schedule): 15 mg BID | Patients requiring ≥1 dose reduction, range over cohorts ([9]; Part B overall): 40–93% | Patients with dose reductions ([9]; Part B, GBM): 93% | Kp [10]: 0.713
